mca = not defined here
Columns and labels:
Sm20S = type: biochemical, Schistosoma mansoni; conditions: purified Sm20S
Outline: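 Purified Sm20S at 10 nM was given 2-fold serial dilutions of each substrate and fluorescence was read at 24°C. Ex/em was 360/460 nm for amc and 320/400 nm for mca substrates. Ranges were 2–500 μM for the β1 pair and 6.25–500 μM for the β2 pair. Relative activity was normalized to the rate at 500 μM (β1 pair), 500 μM Boc-LRR-amc vs 31.25 μM mca-FnKRR-K(dnp) (β2), and 100 μM (β5 pair). Technical triplicates.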

[1] = test system: 20S proteasome β1 subunit (single-step enriched extracts); assay: Proteasome inhibition in three Schistosoma species, β1 substrate mca-VDQMDGW-K; type: biochemical, S. mansoni, S. haematobium, S. japonicum
Outline: (§1)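 Extracts of S. mansoni, S. haematobium and S. japonicum adults were enriched by 30%/60% ammonium sulfate precipitation. Extracts (S. haematobium 0.625 μg/μL; others 1.25 μg/μL) were preincubated 1 h with 500 nM test compound (one also at 250 nM) or 0.125% DMSO. An equal volume of substrate was then added: 20 μM β1 or β2 mca/K(dnp) substrate, or 40 μM β5 Ac-FNKL-amc. Read at 24°C, triplicate wells.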

[2] = test system: 20S proteasome β5 subunit (single-step enriched extracts); assay: Proteasome inhibition in three Schistosoma species, β5 substrate Ac-FNKL-amc; type: biochemical, S. mansoni, S. haematobium, S. japonicum; conditions: for reduction of β5 activity, across three Schistosoma species: 250 nM inhibitor; for inhibition of β5 activity, three Schistosoma species: extracts pre-incubated 1 h with 500 nM inhibitor
Outline: as §1

Sm20S β1 subunit [3] = biological target: T1, Sm20S β1 subunit (Schistosoma mansoni, UniProt G4V926); assay: Concentration-response assay, purified Sm20S, Z-LLE-amc substrate; type: biochemical
T1 sequence (G4V926 1-225): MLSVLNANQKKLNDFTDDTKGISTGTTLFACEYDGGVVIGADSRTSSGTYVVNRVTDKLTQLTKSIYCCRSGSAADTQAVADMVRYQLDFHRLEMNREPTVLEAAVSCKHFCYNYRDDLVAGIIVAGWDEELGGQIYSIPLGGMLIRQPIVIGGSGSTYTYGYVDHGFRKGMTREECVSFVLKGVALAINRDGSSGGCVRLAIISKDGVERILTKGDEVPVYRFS
Outline: (§2)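 Sm20S purified from adult worm homogenate by 30%/60% ammonium sulfate precipitation, gel filtration and DEAE anion exchange. Test compound was 3-fold serially diluted in DMSO, then diluted 250-fold into 20 mM Tris-HCl pH 7.5, 0.02% SDS with 20 nM enzyme. After 15 min preincubation, an equal volume of 20 μM substrate was added: Z-LLE-amc (β1), Boc-LRR-amc (β2) or Suc-LLVY-amc (β5). Read at RT for 2 h every 2 min. Max velocity over eight reads, normalized to 0.1% DMSO control, four-parameter logistic fit.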

Sm20S β2 subunit [4] = biological target: T2, Sm20S β2 subunit (Schistosoma mansoni, UniProt G4VSW3); assay: Concentration-response assay, purified Sm20S, Boc-LRR-amc substrate; type: biochemical; conditions: for inhibition at 0.5 µM: 2 h, read-out: reduction of β2 activity (Boc-LRR-amc)
T2 sequence (G4VSW3 39-281): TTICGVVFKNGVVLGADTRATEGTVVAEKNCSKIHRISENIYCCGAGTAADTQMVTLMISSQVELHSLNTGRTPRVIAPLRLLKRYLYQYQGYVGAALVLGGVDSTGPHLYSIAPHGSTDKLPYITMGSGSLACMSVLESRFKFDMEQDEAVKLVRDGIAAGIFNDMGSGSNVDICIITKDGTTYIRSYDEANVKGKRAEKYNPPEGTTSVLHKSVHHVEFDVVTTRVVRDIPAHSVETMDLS
Outline: as §2

Sm20S β5 subunit = biological target: T3, Sm20S β5 subunit (Schistosoma mansoni, UniProt A0A5K4F079); assay: Concentration-response assay, purified Sm20S, Suc-LLVY-amc substrate; type: biochemical; conditions: 500 nM inhibitor
T3 sequence (A0A5K4F079 63-264): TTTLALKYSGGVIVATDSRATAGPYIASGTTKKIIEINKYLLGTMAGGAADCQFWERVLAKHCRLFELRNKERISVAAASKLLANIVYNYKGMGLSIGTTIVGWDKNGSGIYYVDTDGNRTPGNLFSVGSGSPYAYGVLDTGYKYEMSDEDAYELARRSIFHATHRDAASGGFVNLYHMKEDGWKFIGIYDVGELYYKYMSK
Outline: as §2

Sm20S β1 subunit [5] = biological target: T1, Sm20S β1 subunit; assay: Inhibition of single-step enriched Sm20S, mca-VDQMDGW-K; type: biochemical
Outline: (§3)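 Single-step enriched Sm20S: S. mansoni extract precipitated with ammonium sulfate (30% then 60% saturation, 60 min each on ice), resuspended in 100 mM Tris-HCl pH 7.5, 100 μM E-64, and concentrated on a 100 kDa filter. Assay buffer contained pepstatin, E-64 and AEBSF. Extract was incubated with test compound 1 h at RT, and cleavage of internally quenched mca/K(dnp) substrates was read at 24°C (ex/em 320/400 nm). Technical triplicates, curve fitting.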

[6] = test system: 20S proteasome β2 subunit (single-step enriched extracts); assay: Proteasome inhibition in three Schistosoma species, β2 substrate mca-FnKRR-K; type: biochemical, S. mansoni, S. haematobium, S. japonicum; conditions: extracts pre-incubated 1 h with 500 nM inhibitor
Outline: as §1

Sm20S β2 subunit [7] = biological target: T2, Sm20S β2 subunit; assay: Inhibition of single-step enriched Sm20S, mca-FnKRR-K; type: biochemical
Outline: as §3

Sm20S β1 subunit [8] = biological target: T1, Sm20S β1 subunit; assay: Inhibition of purified Sm20S, caspase-3 substrate mca-VDQMDGW-K; type: biochemical; conditions: 100 nM inhibitor, 10 μM substrate

Ac‐FNKL‐amc
cleavage rate relative to Suc-LLVY-amc (Sm20S; both substrates at 25 μM, β5): ~ 4 fold
substrate concentration at which cleavage is maximal (Sm20S; β5 substrate): 25 µM

CCCCCC(=O)N[C@@H](Cc1c[nH]c2ccccc12)C(=O)N[C@@H](Cc1c[nH]c2ccccc12)C(=O)N[C@@H](Cc1ccccc1)C(=O)[C@@]1(C)CO1 [CP‐17]
reduction in β1 activity, across three Schistosoma species ([1]; 250 nM inhibitor): little inhibition
reduction of β5 activity, across three Schistosoma species [2]: > 90%

CC(C)C[C@H](NC(=O)[C@H](CCc1ccccc1)NC(=O)CN1CCOCC1)C(=O)N[C@@H](Cc1ccccc1)C(=O)N[C@@H](CC(C)C)C(=O)[C@@]1(C)CO1 [CFZ, carfilzomib]
inhibition of β1 activity with old substrate Z-LLE-amc (Sm20S β1 subunit [3]; 10 μM inhibitor): fully inhibited
inhibition at 0.5 µM (Sm20S β1 subunit [3]; 2 h, read-out: reduction of β1 activity (Z-LLE-amc)): ~40%
inhibition at 0.5 µM (Sm20S β2 subunit [4]): ~40%
inhibition of β5 activity (Suc-LLVY-amc) (Sm20S β5 subunit): strongly inhibited
inhibition of β1 activity with new substrate mca-VDQMDGW-K(dnp) (Sm20S β1 subunit [5]; 10 μM inhibitor, single-step enriched Sm20S): only partially inhibitory
inhibition at 5 µM (Sm20S β1 subunit [5]; read-out: inhibition of β1 subunit): 15%
inhibition of β2 activity, three Schistosoma species [6]: inhibited β5 and β2 more than β1
inhibition of β5 activity, three Schistosoma species [2]: inhibited β5 and β2 more than β1

C[C@@]12OC(=O)[C@]1([C@@H](O)[C@@H]1C=CCCC1)NC(=O)[C@@H]2CCCl [MZB, marizomib]
reduction of β5 activity, across three Schistosoma species [2]: complete inactivation

CC(C)C[C@H](NC(=O)[C@H](Cc1ccccc1)NC(=O)c1cnccn1)B(O)O [BTZ, bortezomib]
reduction of β1 activity (Z-LLE-amc) (Sm20S β1 subunit [3]; 500 nM inhibitor, purified Sm20S): strongly inhibited
inhibition of β2 activity with old substrate Boc-LRR-amc (Sm20S β2 subunit [4]; 10 μM inhibitor): completely inhibited
inhibition at 0.5 µM (Sm20S β2 subunit [4]): ~35%
inhibition of β5 activity (Suc-LLVY-amc) (Sm20S β5 subunit): strongly inhibited
inhibition of β2 activity with new substrate mca-FnKRR-K(dnp) (Sm20S β2 subunit [7]; 10 μM inhibitor): did not inhibit
reduction of β2 activity (Sm20S β2 subunit [7]; up to 5 μM inhibitor): No reduction
inhibition of β1 activity, three Schistosoma species ([1]; extracts pre-incubated 1 h with 500 nM inhibitor): preferentially inhibited
inhibition of β5 activity, three Schistosoma species [2]: preferentially inhibited
inhibition of mca-VDQMD*GW-K(dnp) hydrolysis by Sm20S (Sm20S β1 subunit [8]): inhibited

Boc‐LRR‐amc
cleavage by Sm20S over substrate concentration range (Sm20S; 6.25-500 μM substrate, β2): steadily increased across the entire concentration range

mca‐VDQMDGW‐K(dnp)‐NH2 (mca-VDQMDGW-{K(dnp)-NH2}; reading uncertain; also: printed as mca‐VDQMDGW‐K(dnp)‐NH2)
cleavage efficiency relative to LLE-amc (Sm20S; between 16 and 250 μM substrate, β1): ~ 2 fold
